Source: PubChem
Shown are actives, neighbours in structure and some others; about 11% of the full set was active somewhere.
M1 ag – agonists of M1 muscarinic receptor | CHO-M1 cells, Fluo-4 calcium fluorescence, agonist mode; stronger effect = higher value | B-score at 10 µM | 64,000 tested, 3% active | AID 626;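 active means fluorescence rise, raw or as B-score row- and column-corrected plate score, outside the 99.7% band of its plate's samples, either direction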
D1 allo mod – allosteric modulators of human D1 dopamine receptor | AID 641 | 58,000 tested, 5.9% active | P21728 | B-score at 10 µM | HEK293 D1, CRE-luciferase, dopamine EC30 potentiation; actives deviate in either direction;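 active means luminescence count or its row- and column-corrected plate score outside the 99.7% band of the plate's sample wells, on either side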
S1P1 ag-PAM – agonists and agonism potentiators of human S1P1 receptor; S1P1 CRE-bla cells, forskolin, beta-lactamase FRET, potentiator mode; S1P1 agonist co-added at EC20, 2 nM; 100% = saturating reference agonist, 0% = basal; AID 449; 56,000 tested, 0.57% active; P21453; activation, % at 9.5 µM;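 active means activation above a cutoff set at the mean activation of all tested compounds plus 3 SD, cut at about 54% in these data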;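 further: forskolin at 4 µM as EC80 and the EC20 agonist is SEW2871; 100% = SEW2871 at its EC100 plus forskolin at EC80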
S1P3 agonist – S1P3 (human) receptor agonism. Q99500. S1P3 NFAT-BLA reporter cells, FRET ratio; relative to 1 µM S1P, basal subtracted. activation, % at 4.5 µM. 60,000 tested, 0.1% active. AID 373;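 active means activation above the screen-wide mean plus 3 SD, cut at about 4.5% in these data, passing the limit was not always enough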
Target sequence (Q99500 whole entry, looked up): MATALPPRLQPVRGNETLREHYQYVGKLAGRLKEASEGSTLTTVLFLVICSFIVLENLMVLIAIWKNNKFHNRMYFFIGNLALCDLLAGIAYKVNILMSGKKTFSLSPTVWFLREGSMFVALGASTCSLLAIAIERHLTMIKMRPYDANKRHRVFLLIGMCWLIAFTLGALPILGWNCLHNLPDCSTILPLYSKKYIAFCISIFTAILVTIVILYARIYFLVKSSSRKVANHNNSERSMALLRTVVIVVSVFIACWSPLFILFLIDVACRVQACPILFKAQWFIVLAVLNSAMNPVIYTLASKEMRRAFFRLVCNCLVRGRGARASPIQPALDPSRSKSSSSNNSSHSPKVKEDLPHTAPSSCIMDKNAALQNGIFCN
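Assay system: CHO cells stably expressing human S1P3, Gα16 and NFAT-β-lactamase reporter. Timing: overnight plating, 4 h compound 37 °C, 2 h substrate RT. Signal: β-lactamase FRET emission ratio 460/535 nm. Measure: percent activation versus median 1 µM S1P response, basal-subtracted, per plate. Repeats: primary screen single test, confirmation screen in triplicate.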
M1 antag – blocks the rat M1 muscarinic receptor response to acetylcholine. P08482. CHO-M1 cells, Fluo-4 calcium, ACh EC80 antagonist mode; stronger effect = lower value. B-score at 10 µM. 64,000 tested, 3.4% active. AID 628;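 active means calcium fluorescence response, raw or row-and-column corrected B-score, differing from the plate sample mean either way at a set confidence level, mostly lower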
M1 antag conf – confirmation of rat M1 muscarinic receptor antagonists. shares compounds with M1 antag. CHO-M1 cells, Fluo-4 calcium, ACh EC80 antagonism; stronger effect = lower value. calcium response (max-min fluorescence) at 10 µM. 1,700 tested, 43% active;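 active means calcium response below the same-plate mean of wells given acetylcholine alone at its 80%-effect dose, minus 3 SD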;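 further: raw fluorescence intensity difference in arbitrary instrument units and not normalized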
mGluR4 antag – mGluR4 (human) activity, M1 antagonist secondary assay | 1,700 tested, 0.9% active | CHO-mGluR4 calcium flux, Fluo-4 fluorescence, glutamate EC80; stronger effect = lower value | fluorescence response (max-min) at 10 µM | shares compounds with M1 antag;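 active means fluorescence response below the plate's average for near-maximal glutamate wells, less 3 SD of those wells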;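 further: raw unnormalized fluorescence span taken in the window right after glutamate addition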
Active calls of the source: *; / = no result shown.

SMILES	M1 ag	D1 allo mod	S1P1 ag-PAM	S1P3 agonist	M1 antag	M1 antag conf	mGluR4 antag
O=C(Nc1ccc(Cc2ccc(NC(=O)C3CC3)c(O)c2)cc1O)C1CC1	-0.41	0.58	2	-1	-0.29	/	/
CN(C)CC(C)(C)CNC(=O)C1CCN(Cc2ccccc2O)CC1	0.74	-1.2	7	0	0.46	/	/
CS(=O)CSc1nc2c(cc1C#N)CCCC2 (stereo not given)	-0.2	0.5	-26	0	-9.3*	260*	203
Cc1ccc(CN2C(=O)CCC2C(=O)NCCN2CCN(c3cccc(Cl)c3)CC2)cc1 (stereo not given)	-0.15	-0.97	-2	0	0.086	/	/
O=C(CCCc1nc(-c2ccc(Cl)cc2)no1)Nc1cccnc1	1.4	-1.3	0	-1	-2.7*	528*	214
O=C(O)CSCCC(=O)Nc1ccc(F)cc1	-0.04	-1.9	/	/	-0.7	/	/
O=C(Nc1ccc(Cl)cc1)N1CCSCC1	-0.029	-0.061	/	/	-2.3*	554	213
COCCCNC(=O)CSC1=Nc2ccccc2C2=NC(CC(=O)NCc3ccccc3)C(=O)N12 (stereo not given)	0.033	-0.064	2	0	-2.5*	678	246
COC(=O)CN1CCN(C(c2ccccc2)c2ccccc2)CC1	-0.041	0.48	-9	0	-0.59	/	/
COCCCNc1nc2c(c(=O)[nH]c(=O)n2C)n1CC(O)COc1ccccc1C (stereo not given)	-0.29	0.19	-17	0	-3.6*	594	241
Cc1cc(N2CCN(C(c3ccccc3)c3ccccc3)CC2)n2ncnc2n1	2.2	-1.3	70	-1	-0.84	/	/
CN(C(=O)c1cc2n(n1)C(C(F)(F)F)CC(c1ccco1)N2)c1ccccc1 (stereo not given)	1.1	1.2	12	-1	-2.9*	662	230
c1ccc(CN2CCN(CCN3CCn4c3nc3ccccc34)CC2)cc1	0.13	0.034	-15	-1	-2.1*	566*	252
Cn1c(-c2cccc(Br)c2)cnc1NCc1cccnc1	-0.023	-1.3	9	0	-6.9*	40*	166
Cn1c(SCc2c(Cl)cccc2Cl)nnc1-c1cccs1	0.014	2.6	18	-2	-0.94	/	/
COn1c(SCC(=O)N(C)C)nc2ccccc2c1=O	-0.2	0.63	1	1	0.18	/	/
O=C(CC1Oc2ccccc2NC1=O)NC1CC1 (stereo not given)	0.38	-0.33	-22	0	-3.9*	552	196
O=C(Nc1ccc(Cl)c(Cl)c1)N1CCC(N2CCCCC2)CC1	-0.15	-0.21	3	-1	-2.5*	407	208
CN1CCN(c2ccccc2NC(=O)Cc2cn(C)c3ccccc23)CC1	0.21	/	3	-1	-0.74*	522*	230
Clc1cc(Br)ccc1OCCOCCN1CCOCC1	0.034	/	-5	-3	-0.73*	448	226
Cc1ccc(Cn2c(Sc3nccc(C)n3)nc3c2c(=O)[nH]c(=O)n3C)cc1	-0.11	/	/	/	0.41	/	/
O=C(NCC1COc2ccccc2O1)Nc1ccccc1F (stereo not given)	0.35	1	-12	-1	0.36	/	/
CCS(=O)(=O)NCCc1cc2ccc(C)cc2[nH]c1=O	-0.09	0.48	-4	-1	0.88	/	/
COCCn1c(SCC(=O)Nc2ccc(S(=O)(=O)N3CCOCC3)cc2)nc2ccccc21	-0.34	-0.19	7	0	-7.6*	348*	270
CC(C)c1ccc(N2C(=O)[C@@H]3Cc4ccccc4CN3C2=O)cc1	-0.81	0.49	18	-1	-1.3*	667	257
CC1CCN(CCc2nc3cc(NS(=O)(=O)c4ccc(F)cc4)ccc3n2C)CC1	-0.1	0.091	8	0	-4*	405*	267
CSc1nsc(SCC(=O)N2CCN(c3ccccc3)CC2)n1	/	0.83	-7	-1	/	/	/
COc1ccc(N(CC(=O)N2c3ccccc3CC2C)S(=O)(=O)c2c(C)noc2C)cc1 (stereo not given)	-0.26	-0.33	-11	-1	0.9	/	/
